Series [1] has as its target T1, Disintegrin and metalloproteinase domain-containing protein 10 (Homo sapiens) (UniProt O14672).
T1 sequence (whole entry): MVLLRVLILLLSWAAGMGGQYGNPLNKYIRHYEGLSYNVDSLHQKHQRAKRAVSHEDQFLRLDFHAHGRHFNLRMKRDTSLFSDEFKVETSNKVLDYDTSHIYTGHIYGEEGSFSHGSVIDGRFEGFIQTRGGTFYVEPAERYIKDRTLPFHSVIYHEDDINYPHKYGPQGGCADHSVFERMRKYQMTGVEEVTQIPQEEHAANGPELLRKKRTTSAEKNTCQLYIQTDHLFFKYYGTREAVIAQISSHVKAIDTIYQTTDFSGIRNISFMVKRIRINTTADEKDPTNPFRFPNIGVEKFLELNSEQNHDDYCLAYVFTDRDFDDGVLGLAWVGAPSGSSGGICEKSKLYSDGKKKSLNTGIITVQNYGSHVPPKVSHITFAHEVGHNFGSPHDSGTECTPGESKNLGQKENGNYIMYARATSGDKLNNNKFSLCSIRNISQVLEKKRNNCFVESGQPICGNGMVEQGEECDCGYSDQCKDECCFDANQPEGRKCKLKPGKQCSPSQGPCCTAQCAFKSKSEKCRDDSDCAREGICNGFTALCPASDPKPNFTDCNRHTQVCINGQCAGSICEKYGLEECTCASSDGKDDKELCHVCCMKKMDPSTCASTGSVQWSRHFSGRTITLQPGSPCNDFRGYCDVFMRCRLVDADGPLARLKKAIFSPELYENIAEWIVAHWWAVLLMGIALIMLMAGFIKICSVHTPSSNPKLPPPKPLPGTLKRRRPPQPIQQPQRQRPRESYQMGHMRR
Kind of series: Inhibition of ADAM10 (unknown origin) at 100 uM preincubated for 30 mins followed by substrate addition measured every 30 mins for 2 hrs by fluorescence assay relative to control. In outline: (§1)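 Enzyme at 30 nM (3× solution) in 10 mM Hepes, 0.001% Brij-35, pH 7.5. Inhibitor series of 10 points, 1:3, from 300 μM, preincubated 30 min at RT. Glycosylated substrate added from a 30 μM 3× solution. Fluorescence (ex 360/em 460 nm) read every 30 min for 2 h. Inhibition taken from hydrolysis rates against substrate-only and substrate-plus-enzyme wells.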

Series [2] has as its target T2, Disintegrin and metalloproteinase domain-containing protein 10 (Homo sapiens, UniProt O14672).
T2 sequence (O14672 whole entry): T1 sequence (whole entry)
Kind of series: Inhibition of ADAM10 (unknown origin) preincubated for 30 mins followed by substrate addition measured every 30 mins for 2 hrs by fluorescence assay. In outline: as §1

The target in series [3] is T3, Disintegrin and metalloproteinase domain-containing protein 17 (Homo sapiens, UniProt P78536). In words: Inhibition of ADAM17 (unknown origin) preincubated for 30 mins followed by substrate addition measured every 30 mins for 2 hrs by fluorescence assay. The method, boiled down:
as §1

Series [4] deals with T4, Neutrophil collagenase (Homo sapiens, UniProt P22894). In words: Inhibition of MMP8 (unknown origin) using Mca-KLPGL-Dnp-AR as substrate preincubated for 30 mins followed by substrate addition measured after 1 hr by fluorescence assay. In outline: (§2)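 Inhibitor as 10-point 1:3 dilutions from 300 μM, 30 min at RT. Substrate added from a 30 μM 3× solution. Single fluorescence read (ex 324/em 393 nm) after 1 h at RT.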
Target sequence in this assay (P22894 whole entry): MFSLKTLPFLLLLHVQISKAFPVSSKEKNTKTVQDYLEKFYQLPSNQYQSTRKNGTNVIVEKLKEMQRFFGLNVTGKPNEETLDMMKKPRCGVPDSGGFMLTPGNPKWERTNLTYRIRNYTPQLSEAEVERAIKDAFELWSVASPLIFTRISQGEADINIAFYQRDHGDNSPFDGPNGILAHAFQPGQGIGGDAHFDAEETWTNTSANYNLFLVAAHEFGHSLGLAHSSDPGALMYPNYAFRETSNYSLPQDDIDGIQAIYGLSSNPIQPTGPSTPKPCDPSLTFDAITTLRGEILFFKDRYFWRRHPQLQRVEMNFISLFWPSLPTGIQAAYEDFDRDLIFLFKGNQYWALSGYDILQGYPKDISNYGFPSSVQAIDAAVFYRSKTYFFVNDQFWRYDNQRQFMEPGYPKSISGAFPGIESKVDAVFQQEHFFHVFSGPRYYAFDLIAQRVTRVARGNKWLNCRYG

The target of series [5] is Matrix metalloproteinase-14 (Homo sapiens, UniProt P50281). Kind of series: Inhibition of MMP14 (unknown origin) using Mca-KLPGL-Dnp-AR as substrate preincubated for 30 mins followed by substrate addition measured after 1 hr by fluorescence assay. The method, boiled down: as §2
Series [6] has as its target T4, Neutrophil collagenase. In words: Inhibition of MMP8 (unknown origin) using Mca-KLPGL-Dnp-AR as substrate at 100 uM preincubated for 30 mins followed by substrate addition measured after 1 hr by fluorescence assay relative to control. In outline: as §2
Target sequence in this assay (P22894 101-467 limits assumed): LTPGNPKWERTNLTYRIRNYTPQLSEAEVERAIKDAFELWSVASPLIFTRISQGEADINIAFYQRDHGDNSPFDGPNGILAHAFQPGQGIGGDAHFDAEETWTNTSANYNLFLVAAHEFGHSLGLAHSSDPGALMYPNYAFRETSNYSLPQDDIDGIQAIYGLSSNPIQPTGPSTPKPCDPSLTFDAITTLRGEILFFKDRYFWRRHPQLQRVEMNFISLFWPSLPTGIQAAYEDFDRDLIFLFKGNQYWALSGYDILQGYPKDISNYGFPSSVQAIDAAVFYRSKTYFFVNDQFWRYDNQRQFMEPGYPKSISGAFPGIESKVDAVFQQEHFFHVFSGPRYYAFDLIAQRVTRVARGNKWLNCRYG
Series [7] has as its target T3, Disintegrin and metalloproteinase domain-containing protein 17. Kind of series: Inhibition of ADAM17 (unknown origin) at 100 uM preincubated for 30 mins followed by substrate addition measured every 30 mins for 2 hrs by fluorescence assay relative to control. In outline: as §1
Series [8] can be described thus: Cytotoxicity against CHOK1 cells assessed as inhibition of cell viability up to 33 uM after 72 hrs by CellTiter-Glo assay. The settings on record: chinese hamster, cho-k1, 72 h. Type of series: cell-based, Cricetulus griseus.
Another series concerns A549. Kind of series: Cytotoxicity against human A549 cells assessed as inhibition of cell viability up to 33 uM after 72 hrs by CellTiter-Glo assay. Particulars: a549, 72 h. It is filed as cell-based.
Series [9] deals with T3, Disintegrin and metalloproteinase domain-containing protein 17. In words: Inhibition of ADAM17 in human THP1 cells assessed as inhibition of LPS-stimulated TNFalpha cleavage at 25 uM after 1 hr by AlphaScreen assay relative to control. The settings on record: THP-1. Type of series: cell-based. In outline:
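THP-1 cells grown in RPMI 1640 with 10% FBS and 0.05 mM 2-mercaptoethanol; 3000 cells per well. Compound given in 3% DMSO for 1 h, then LPS added (1 μg/mL final) and cells incubated overnight at 37 °C. TNFα detected by AlphaScreen using anti-TNFα acceptor beads and streptavidin donor beads, each step 1 h in the dark at RT.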

Series [10] addresses T1, Disintegrin and metalloproteinase domain-containing protein 10 (Homo sapiens). Kind of series: Inhibition of ADAM10 in HTSMC assessed as inhibition of PMA-stimulated release of CXCL16 at 10 uM preincubated for 30 mins followed by PMA challenge measured after 4 to 24 hrs by ELISA.
The target in series [11] is T3, Disintegrin and metalloproteinase domain-containing protein 17. Kind of series: Inhibition of ADAM17 in human HT1080 cells assessed as inhibition of PMA-stimulated PTK7 L622D mutant shedding at 25 to 100 uM after 16 hrs by Western blot analysis. The settings on record: HT-1080. It is filed as cell-based. In outline:
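PTK7 shedding tested at 25, 50 and 100 μM in PMA-stimulated cells. HT1080 fibrosarcoma cells carried the L622D PTK7 mutant uncleavable by MT1-MMP; SW480 colorectal cells expressed wild-type PTK7 endogenously. Soluble PTK7 was detected.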

For series [12] the target is unchanged. Kind of series: Inhibition of ADAM17 in human A549 cells assessed as inhibition of PMA-stimulated heregulin shedding at 40 uM incubated for 1 hr followed by PMA stimulation measured after 1 hr. It is filed as cell-based. The method, boiled down: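 Heregulin shedding in A549 cells, with all compounds tested at 40 μM.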
Series [13] concerns the target T1, Disintegrin and metalloproteinase domain-containing protein 10 (Homo sapiens). Kind of series: Inhibition of ADAM10 in human A549 cells assessed as inhibition of betacellulin shedding at 40 uM after 1 hr by ELISA. Type of series: cell-based. In outline: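 A549 cells were tested for betacellulin shedding at 40 μM, with Marimastat at 10 μM as control.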
The target of series [14] is T3, Disintegrin and metalloproteinase domain-containing protein 17. In words: Inhibition of ADAM17 in human A549 cells assessed as effect on PMA-stimulated TGFalpha shedding up to 100 uM preincubated for 1 hr followed by PMA stimulation measured after 1 hr by ELISA. It is filed as cell-based. The method, boiled down:
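TGFα shedding from PMA-treated A549 cells tested up to 100 μM. Marimastat at 10 μM served as control, with a non-PMA-treated control included; soluble TGFα measured in the supernatant.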

The subject of the next series is ADAM17 (Homo sapiens). In words: Inhibition of ADAM17 in human SW480 cells assessed as inhibition of PMA-stimulated wild type PTK7 shedding at 25 to 100 uM after 16 hrs by Western blot analysis.
The target in series [15] is T1, Disintegrin and metalloproteinase domain-containing protein 10 (Homo sapiens). In words: Inhibition of ADAM10 in HTSMC assessed as inhibition of constitutive release of fractalkine/CX3CL1 at 10 uM preincubated for 30 mins measured after 4 to 24 hrs by ELISA.

For three molecules, inhibition, IC50 and Activity results are on record in ChEMBL document CHEMBL3593206, “SAR Studies of Exosite-Binding Substrate-Selective Inhibitors of A Disintegrin And Metalloprotease 17 (ADAM17) and Application as Selective in Vitro Probes” (J Med Chem, 2015).

T3 sequence (P78536 whole entry, the tested form may be a part): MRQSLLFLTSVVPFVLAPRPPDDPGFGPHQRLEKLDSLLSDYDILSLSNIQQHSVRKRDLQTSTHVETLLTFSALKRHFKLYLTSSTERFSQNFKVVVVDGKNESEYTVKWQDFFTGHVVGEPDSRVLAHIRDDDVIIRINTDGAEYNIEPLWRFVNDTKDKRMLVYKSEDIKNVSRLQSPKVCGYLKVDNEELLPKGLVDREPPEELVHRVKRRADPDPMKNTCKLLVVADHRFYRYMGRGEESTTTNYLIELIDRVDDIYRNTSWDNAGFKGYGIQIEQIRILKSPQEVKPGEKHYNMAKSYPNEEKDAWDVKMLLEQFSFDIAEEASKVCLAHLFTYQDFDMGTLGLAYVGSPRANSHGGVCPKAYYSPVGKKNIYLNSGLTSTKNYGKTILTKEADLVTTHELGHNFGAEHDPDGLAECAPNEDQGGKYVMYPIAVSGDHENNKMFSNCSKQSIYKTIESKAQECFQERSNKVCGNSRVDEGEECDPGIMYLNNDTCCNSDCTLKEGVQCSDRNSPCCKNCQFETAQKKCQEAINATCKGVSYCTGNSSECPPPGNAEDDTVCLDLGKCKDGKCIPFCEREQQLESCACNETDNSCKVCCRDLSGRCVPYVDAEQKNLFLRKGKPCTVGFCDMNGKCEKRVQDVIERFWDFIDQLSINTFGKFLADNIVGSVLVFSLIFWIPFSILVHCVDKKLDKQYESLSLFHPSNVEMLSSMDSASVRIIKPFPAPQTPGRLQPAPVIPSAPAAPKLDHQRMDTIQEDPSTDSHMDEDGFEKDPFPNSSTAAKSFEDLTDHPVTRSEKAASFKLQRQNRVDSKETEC

As to `O=C1NC[C@H](Cc2ccccc2)N(C[C@@H]2CCCN2C[C@@H](CC2CCCCC2)N2C[C@H](Cc3ccc(O)cc3)N(CCc3ccccc3)C(=O)C2=O)C1=O`, the inhibition in series [1] is 0%; at Neutrophil collagenase [6] it was 28%; in [7] it was 100%; in series [9], 36%; in series [10], 0%; in [11] it was 0%. Further, the inhibition (in [12]; in [13]; in series [14]; in the series on ADAM17 (Homo sapiens); in series [15]) was 0% in each case. Besides, the IC50 in series [2] was more than 100 µM; in series [3] it was 5.4 µM; on Neutrophil collagenase [4], more than 100 µM; in series [5] it was more than 100 µM. The Activity entry (in series [8]; in the series on A549) was “Non-toxic” throughout.

Take `CCCC[C@H]1CN([C@@H](Cc2ccc(O)cc2)CN2CCC[C@H]2CN2C(=O)C(=O)NC[C@H]2Cc2ccc3ccccc3c2)C(=O)C(=O)N1CCC12CC3CC(CC(C3)C1)C2`: the inhibition was determined as 0% in series [1]; 0% against Neutrophil collagenase [6]; 100% in series [7]; 57% in [9]; 0% in [10]; 0% in series [11]. Further, the inhibition (in series [12]; in series [13]; in series [14]; in the series with ADAM17 (Homo sapiens); in series [15]) was 0% each time. The 50% inhibitory concentration (IC50) is more than 100 µM in [2], 5.7 µM in series [3], more than 100 µM at Neutrophil collagenase [4] and more than 100 µM in series [5]. Moreover, the Activity result (in [8]; with A549) was “Non-toxic” each time.

With `O=C1NC[C@@H](Cc2ccc(O)cc2)N(C[C@@H]2CCCN2C[C@@H](Cc2ccc3ccccc3c2)N2CC(Cc3ccc(O)cc3)N(CCC34CC5CC(CC(C5)C3)C4)C(=O)C2=O)C1=O` (single isomer, unassigned), the inhibition in [1] was determined as 0%; on Neutrophil collagenase [6] it was 13%; in series [7], 95%; in [9], 43%; in series [10] it was 0%; in series [11], 25%. The inhibition in [12] was determined as 100%; in series [13], 0%; in series [14], 0%; in the series on ADAM17 (Homo sapiens) it was 0%; in series [15], 0%. Also, the half-maximal inhibitory concentration (IC50) in series [2] is more than 100 µM; in [3] it was 4.2 µM; against Neutrophil collagenase [4], more than 100 µM; in series [5], more than 100 µM. In addition, the Activity entry (in [8]; with A549) was “Non-toxic” throughout.
